In ChEMBL document CHEMBL5058577, “EUbOPEN Chemogenomics Library 2 (Multiplex)” (2022):

Test system: Fibroblast
Assay: Multiplex assay against human fibroblast
Assay type: toxicity, cell-based
Summary of the method: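 Four dyes were applied at seeding to live cells: Hoechst33342, BioTracker Green Microtubule Cytoskeleton Dye, MitoTracker Red and Annexin V Alexa Fluor 680. Imaging after compound addition used a CQ1 microscope at 37°C and 5% CO2. CellPathfinder machine-learning gating then sorted cells into Hoechst high-intensity objects or normal cells, normal cells into healthy, pyknosed or fragmented nuclei, and pyknosed cells into mitotic or apoptotic, with tubulin, mitochondrial-mass and membrane-permeability phenotypes given as per cents of healthy-nucleus cells.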

[1] = 12 h, 1 µM, compound concentration 1 uM, replicate 1
[2] = 12 h, 1 µM, compound concentration 1 uM, replicate 2
[3] = 12 h, 10 µM, compound concentration 10 uM, replicate 1
[4] = 12 h, 10 µM, compound concentration 10 uM, replicate 2
[5] = 24 h, 1 µM, compound concentration 1 uM, replicate 1
[6] = 24 h, 1 µM, compound concentration 1 uM, replicate 2
[7] = 24 h, 10 µM, compound concentration 10 uM, replicate 1
[8] = 24 h, 10 µM, compound concentration 10 uM, replicate 2
[9] = 48 h, 1 µM, compound concentration 1 uM, replicate 1
[10] = 48 h, 1 µM, compound concentration 1 uM, replicate 2
[11] = 48 h, 10 µM, compound concentration 10 uM, replicate 1
[12] = 48 h, 10 µM, compound concentration 10 uM, replicate 2

COc1ccc2[nH]c(I)c(CCNC(C)=O)c2c1 [IODOMELATONIN]
Population Apoptotic (%) [1]: 53% | Population Fragmented Nuclei (%) [1]: 15% | Population Healthy Nuclei (%) [1]: 64% | Population Hoechst High Intensity Objects (%) [1]: 2% | Population Membrane Permeable-Phenotype (%) [1]: 4% | Population Mitochondria Different-Phenotype (%) [1]: 4% | Population Mitotic Cells (%) [1]: 46% | Population Normal (%) [1]: 97% | Population Pyknosed Nuclei (%) [1]: 19% | Population Tubulin-Different-Phenotype (%) [1]: 28% | Total Cell Count [1]: 137 | Population Apoptotic (%) [2]: 32% | Population Fragmented Nuclei (%) [2]: 23% | Population Healthy Nuclei (%) [2]: 60% | Population Hoechst High Intensity Objects (%) [2]: 5% | Population Membrane Permeable-Phenotype (%) [2]: 7% | Population Mitochondria Different-Phenotype (%) [2]: 3% | Population Mitotic Cells (%) [2]: 68% | Population Normal (%) [2]: 94% | Population Pyknosed Nuclei (%) [2]: 15% | Population Tubulin-Different-Phenotype (%) [2]: 33% | Total Cell Count [2]: 173 | Population Apoptotic (%) [3]: 35% | Population Fragmented Nuclei (%) [3]: 14% | Population Healthy Nuclei (%) [3]: 64% | Population Hoechst High Intensity Objects (%) [3]: 2% | Population Membrane Permeable-Phenotype (%) [3]: 2% | Population Mitochondria Different-Phenotype (%) [3]: 6% | Population Mitotic Cells (%) [3]: 64% | Population Normal (%) [3]: 97% | Population Pyknosed Nuclei (%) [3]: 21% | Population Tubulin-Different-Phenotype (%) [3]: 20% | Total Cell Count [3]: 148 | Population Apoptotic (%) [4]: 30% | Population Fragmented Nuclei (%) [4]: 38% | Population Healthy Nuclei (%) [4]: 44% | Population Hoechst High Intensity Objects (%) [4]: 3% | Population Membrane Permeable-Phenotype (%) [4]: 5% | Population Mitochondria Different-Phenotype (%) [4]: 0% | Population Mitotic Cells (%) [4]: 69% | Population Normal (%) [4]: 96% | Population Pyknosed Nuclei (%) [4]: 17% | Population Tubulin-Different-Phenotype (%) [4]: 43% | Total Cell Count [4]: 157 | Population Apoptotic (%) [5]: 62% | Population Fragmented Nuclei (%) [5]: 16% | Population Healthy Nuclei (%) [5]: 63% | Population Hoechst High Intensity Objects (%) [5]: 0% | Population Membrane Permeable-Phenotype (%) [5]: 0% | Population Mitochondria Different-Phenotype (%) [5]: 7% | Population Mitotic Cells (%) [5]: 37% | Population Normal (%) [5]: 99% | Population Pyknosed Nuclei (%) [5]: 20% | Population Tubulin-Different-Phenotype (%) [5]: 27% | Total Cell Count [5]: 134 | Population Apoptotic (%) [6]: 57% | Population Fragmented Nuclei (%) [6]: 26% | Population Healthy Nuclei (%) [6]: 57% | Population Hoechst High Intensity Objects (%) [6]: 5% | Population Membrane Permeable-Phenotype (%) [6]: 6% | Population Mitotic Cells (%) [6]: 42% | Population Normal (%) [6]: 94% | Population Pyknosed Nuclei (%) [6]: 15% | Population Tubulin-Different-Phenotype (%) [6]: 39% | Total Cell Count [6]: 176 | Population Apoptotic (%) [7]: 35% | Population Fragmented Nuclei (%) [7]: 16% | Population Healthy Nuclei (%) [7]: 58% | Population Hoechst High Intensity Objects (%) [7]: 2% | Population Membrane Permeable-Phenotype (%) [7]: 1% | Population Mitochondria Different-Phenotype (%) [7]: 4% | Population Mitotic Cells (%) [7]: 64% | Population Normal (%) [7]: 97% | Population Pyknosed Nuclei (%) [7]: 24% | Population Tubulin-Different-Phenotype (%) [7]: 30% | Total Cell Count [7]: 143 | Population Apoptotic (%) [8]: 24% | Population Fragmented Nuclei (%) [8]: 38% | Population Healthy Nuclei (%) [8]: 41% | Population Hoechst High Intensity Objects (%) [8]: 4% | Population Membrane Permeable-Phenotype (%) [8]: 10% | Population Mitochondria Different-Phenotype (%) [8]: 1% | Population Mitotic Cells (%) [8]: 75% | Population Normal (%) [8]: 95% | Population Pyknosed Nuclei (%) [8]: 20% | Population Tubulin-Different-Phenotype (%) [8]: 40% | Total Cell Count [8]: 149 | Population Apoptotic (%) [9]: 76% | Population Fragmented Nuclei (%) [9]: 16% | Population Healthy Nuclei (%) [9]: 64% | Population Hoechst High Intensity Objects (%) [9]: 3% | Population Membrane Permeable-Phenotype (%) [9]: 0% | Population Mitochondria Different-Phenotype (%) [9]: 4% | Population Mitotic Cells (%) [9]: 23% | Population Normal (%) [9]: 96% | Population Pyknosed Nuclei (%) [9]: 18% | Population Tubulin-Different-Phenotype (%) [9]: 22% | Total Cell Count [9]: 147 | Population Apoptotic (%) [10]: 42% | Population Fragmented Nuclei (%) [10]: 30% | Population Healthy Nuclei (%) [10]: 55% | Population Hoechst High Intensity Objects (%) [10]: 4% | Population Membrane Permeable-Phenotype (%) [10]: 5% | Population Mitochondria Different-Phenotype (%) [10]: 0% | Population Mitotic Cells (%) [10]: 57% | Population Normal (%) [10]: 95% | Population Pyknosed Nuclei (%) [10]: 13% | Population Tubulin-Different-Phenotype (%) [10]: 40% | Total Cell Count [10]: 163 | Population Apoptotic (%) [11]: 60% | Population Fragmented Nuclei (%) [11]: 29% | Population Healthy Nuclei (%) [11]: 56% | Population Hoechst High Intensity Objects (%) [11]: 7% | Population Membrane Permeable-Phenotype (%) [11]: 1% | Population Mitochondria Different-Phenotype (%) [11]: 1% | Population Mitotic Cells (%) [11]: 40% | Population Normal (%) [11]: 92% | Population Pyknosed Nuclei (%) [11]: 13% | Population Tubulin-Different-Phenotype (%) [11]: 22% | Total Cell Count [11]: 159 | Population Apoptotic (%) [12]: 38% | Population Fragmented Nuclei (%) [12]: 48% | Population Healthy Nuclei (%) [12]: 38% | Population Hoechst High Intensity Objects (%) [12]: 2% | Population Membrane Permeable-Phenotype (%) [12]: 10% | Population Mitochondria Different-Phenotype (%) [12]: 5% | Population Mitotic Cells (%) [12]: 61% | Population Normal (%) [12]: 98% | Population Pyknosed Nuclei (%) [12]: 12% | Population Tubulin-Different-Phenotype (%) [12]: 57% | Total Cell Count [12]: 150
